pIC50: −log10 of the molar value.
What was measured:
HCC 2998 = test: Cytotoxicity against human HCC2998 cells after 48 hrs; format: functional; details: HCC 2998, 48 h
NCI-H226 = test: Cytotoxicity against human NCI-H226 cells after 48 hrs; format: functional; details: NCI-H226, 48 h
CCRF-CEM = test: Cytotoxicity against human CCRF-CEM cells after 48 hrs; format: functional
A498 = test: Cytotoxicity against human A498 cells after 48 hrs; format: functional; details: A498, 48 h
SNB-19 = test: Cytotoxicity against human SNB19 cells after 48 hrs; format: functional; details: SNB-19, 48 h
K562 = test: Cytotoxicity against human K562 cells after 48 hrs; format: functional; details: K562, 48 h
COLO 205 = test: Cytotoxicity against human COLO205 cells after 48 hrs; format: functional; details: COLO 205, 48 h
OVCAR-8 = test: Cytotoxicity against human OVCAR8 cells after 48 hrs; format: functional; details: OVCAR-8, 48 h
IGROV-1 = test: Cytotoxicity against human IGROV1 cells after 48 hrs; format: functional; details: IGROV-1, 48 h
MCF7 = test: Cytotoxicity against human MCF7 cells after 48 hrs; format: functional; details: MCF7, 48 h
DU-145 = test: Cytotoxicity against human DU145 cells after 48 hrs; format: functional; details: DU-145, 48 h
Malme-3M = test: Cytotoxicity against human MALME-3M cells after 48 hrs; format: functional
ACHN = test: Cytotoxicity against human ACHN cells after 48 hrs; format: functional
NCI-H522 [1] = test: Cytotoxicity against human NCI-H522 cells after 48 hrs by MTT assay; format: functional, cell-based; details: NCI-H522, 48 h
[2] = Cytotoxicity against human Hs578T cells after 48 hrs; format: functional; details: Hs-578T
MDA-MB-231 = test: Cytotoxicity against human MDA-MB-231 cells after 48 hrs; format: functional; details: MDA-MB-231, 48 h
BT-549 = test: Cytotoxicity against human BT549 cells after 48 hrs; format: functional; details: BT-549, 48 h
HCT-116 = test: Cytotoxicity against human HCT116 cells after 48 hrs; format: functional; details: HCT-116, 48 h
SR = test: Cytotoxicity against human SR cells after 48 hrs; format: functional
MDA-MB-435 = test: Cytotoxicity against human MDA-MB-435 cells after 48 hrs; format: functional; details: MDA-MB-435, 48 h
OVCAR-5 = test: Cytotoxicity against human OVCAR5 cells after 48 hrs; format: functional; details: OVCAR-5, 48 h
HT-29 = test: Cytotoxicity against human HT-29 cells after 48 hrs; format: functional; details: HT-29, 48 h
SF-295 = test: Cytotoxicity against human SF295 cells after 48 hrs; format: functional; details: SF-295, 48 h
HOP-62 = test: Cytotoxicity against human HOP62 cells after 48 hrs; format: functional; details: HOP-62, 48 h
SF-539 = test: Cytotoxicity against human SF539 cells after 48 hrs; format: functional; details: SF-539, 48 h
OVCAR-4 = test: Cytotoxicity against human OVCAR4 cells after 48 hrs; format: functional; details: OVCAR-4, 48 h
M14 = test: Cytotoxicity against human M14 cells after 48 hrs; format: functional; details: M14, 48 h
U-251 = test: Cytotoxicity against human U251 cells after 48 hrs; format: functional; details: U-251, 48 h
CAKI-1 = test: Cytotoxicity against human CAKI-1 cells after 48 hrs; format: functional; details: CAKI-1, 48 h
NCI-H522 [3] = test: Cytotoxicity against human NCI-H522 cells after 48 hrs; format: functional; details: NCI-H522, 48 h, read-out: pLC50 (the source's name) (converted)
SK-MEL-28 = test: Cytotoxicity against human SK-MEL-28 cells after 48 hrs; format: functional; details: SK-MEL-28, 48 h
786-0 = test: Cytotoxicity against human 786-0 cells after 48 hrs; format: functional; details: 786-0, 48 h
RPMI-8226 = test: Cytotoxicity against human RPMI8226 cells after 48 hrs; format: functional; details: RPMI-8226, 48 h
KM12 = test: Cytotoxicity against human KM12 cells after 48 hrs; format: functional; details: KM12, 48 h
Tubulin (Homo sapiens) = Tubulin (Homo sapiens) (UniProt P68371+Q9H4B7+P0DPH7+P68366+Q13509+Q71U36+P04350+Q3ZCM7+P07437+P68363+Q9BQE3+Q6PEY2+Q13885+Q9BVA1+Q9BUF5); test: Inhibition of tubulin polymerization in human NCI-H522 cells assessed as beta-tubulin accumulation in cytoskeletal fraction after 24 hrs by Western blot analysis; format: cell-based
Summary of the method: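 NCI-H522 cells were exposed for 24 h to compound (10, 30 or 100 nM) or DMSO vehicle. They were then lysed 5 min at 37 °C in hypotonic buffer (1 mM MgCl2, 2 mM EGTA, 0.5% NP-40, protease inhibitors, 20 mM Tris-HCl pH 6.8) and centrifuged at 15,000 × g for 10 min at 25 °C. α- and β-tubulin were assessed in the cytoskeletal fraction.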

[4] = read-out: pLC50 (the source's name) (converted)

SMILES: COc1cc(O)cc(-c2cc(=O)c3cc(N4CCCC4)ccc3[nH]2)c1
- GI50 (HCC 2998): 0.0457 µM
- CC50 (HCC 2998; [4]): > 100 µM
- TGI (HCC 2998; read-out: pTGI): > 100 µM
- GI50 (NCI-H226): > 100 µM
- CC50 (NCI-H226; [4]): > 100 µM
- TGI (NCI-H226; read-out: pTGI): > 100 µM
- GI50 (CCRF-CEM): 0.0324 µM
- CC50 (CCRF-CEM; [4]): > 100 µM
- TGI (CCRF-CEM; read-out: pTGI): > 100 µM
- GI50 (A498): 4.07 µM
- CC50 (A498; [4]): > 100 µM
- TGI (A498; read-out: pTGI): > 100 µM
- GI50 (SNB-19): 0.0741 µM
- CC50 (SNB-19; [4]): > 100 µM
- TGI (SNB-19; read-out: pTGI): > 100 µM
- GI50 (K562): 0.0234 µM
- CC50 (K562; [4]): > 100 µM
- TGI (K562; read-out: pTGI): > 100 µM
- GI50 (COLO 205): 0.0537 µM
- TGI (COLO 205; read-out: pTGI (converted)): 0.219 µM
- GI50 (OVCAR-8): 0.0389 µM
- CC50 (OVCAR-8; [4]): > 100 µM
- TGI (OVCAR-8; read-out: pTGI (converted)): 31.6 µM
- GI50 (IGROV-1): 0.363 µM
- CC50 (IGROV-1; [4]): > 100 µM
- TGI (IGROV-1; read-out: pTGI): > 100 µM
- GI50 (MCF7): 0.0479 µM
- CC50 (MCF7; [4]): > 100 µM
- TGI (MCF7; read-out: pTGI): > 100 µM
- GI50 (DU-145): 0.0309 µM
- CC50 (DU-145; [4]): > 100 µM
- TGI (DU-145; read-out: pTGI (converted)): 0.257 µM
- GI50 (Malme-3M): 0.0257 µM
- CC50 (Malme-3M; [4]): > 100 µM
- TGI (Malme-3M; read-out: pTGI): > 100 µM
- GI50 (ACHN): 0.0776 µM
- CC50 (ACHN; [4]): > 100 µM
- TGI (ACHN; read-out: pTGI): > 100 µM
- pIC50 (NCI-H522 [1]): 7.37
- GI50 [2]: 0.038 µM
- CC50 [2, 4]: > 100 µM
- TGI ([2]; read-out: pTGI (converted)): 70.8 µM
- GI50 (MDA-MB-231): 0.0501 µM
- CC50 (MDA-MB-231; [4]): > 100 µM
- TGI (MDA-MB-231; read-out: pTGI): > 100 µM
- GI50 (BT-549): 0.0372 µM
- CC50 (BT-549; [4]): > 100 µM
- TGI (BT-549; read-out: pTGI): > 100 µM
- GI50 (HCT-116): 0.0355 µM
- CC50 (HCT-116; [4]): > 100 µM
- TGI (HCT-116; read-out: pTGI): > 100 µM
- GI50 (SR): < 0.01 µM
- CC50 (SR; [4]): > 100 µM
- TGI (SR; read-out: pTGI): > 100 µM
- GI50 (MDA-MB-435): 0.01 µM
- TGI (MDA-MB-435; read-out: pTGI (converted)): 0.0295 µM
- GI50 (OVCAR-5): > 100 µM
- CC50 (OVCAR-5; [4]): > 100 µM
- TGI (OVCAR-5; read-out: pTGI): > 100 µM
- GI50 (HT-29): 0.0759 µM
- CC50 (HT-29; [4]): > 100 µM
- TGI (HT-29; read-out: pTGI): > 100 µM
- GI50 (SF-295): 0.11 µM
- TGI (SF-295; read-out: pTGI (converted)): 11.2 µM
- GI50 (HOP-62): 0.0513 µM
- CC50 (HOP-62; [4]): > 100 µM
- TGI (HOP-62; read-out: pTGI (converted)): 20.9 µM
- GI50 (SF-539): 0.0288 µM
- CC50 (SF-539; [4]): > 100 µM
- TGI (SF-539; read-out: pTGI): > 100 µM
- GI50 (OVCAR-4): 0.0977 µM
- CC50 (OVCAR-4; [4]): > 100 µM
- TGI (OVCAR-4; read-out: pTGI): > 100 µM
- GI50 (M14): 0.0302 µM
- CC50 (M14; [4]): > 100 µM
- TGI (M14; read-out: pTGI (converted)): 15.8 µM
- GI50 (U-251): 0.0468 µM
- CC50 (U-251; [4]): 87.1 µM
- TGI (U-251; read-out: pTGI (converted)): 14.5 µM
- GI50 (CAKI-1): 0.0832 µM
- CC50 (CAKI-1; [4]): > 100 µM
- TGI (CAKI-1; read-out: pTGI): > 100 µM
- CC50 (NCI-H522 [3]): 3.89 µM
- GI50 (SK-MEL-28): 0.0741 µM
- CC50 (SK-MEL-28; [4]): > 100 µM
- TGI (SK-MEL-28; read-out: pTGI): > 100 µM
- GI50 (786-0): 0.178 µM
- CC50 (786-0; [4]): > 100 µM
- TGI (786-0; read-out: pTGI): > 100 µM
- GI50 (RPMI-8226): 0.468 µM
- CC50 (RPMI-8226; [4]): > 100 µM
- TGI (RPMI-8226; read-out: pTGI): > 100 µM
- GI50 (KM12): 0.0347 µM
- CC50 (KM12; [4]): > 100 µM
- TGI (KM12; read-out: pTGI): > 100 µM
- inhibition (Tubulin (Homo sapiens)): Dose-dependent effect

From ChEMBL document CHEMBL2417372, “Design, synthesis, and mechanism of action of 2-(3-hydroxy-5-methoxyphenyl)-6-pyrrolidinylquinolin-4-one as a potent anticancer lead” (Bioorg Med Chem Lett, 2013)
